Reference: ChEMBL document CHEMBL1128383, “Potent, orally active, competitive N-methyl-D-aspartate (NMDA) receptor antagonists are substrates for a neutral amino acid uptake system in Chinese hamster ovary cells” (J Med Chem, 1995)
Each block holds one molecule with its values, some of them ahead of it.

Columns and labels:
[1] = Therapeutic index(TI) expressed as ratio of ataxia ED50 to the MES ED50 was determined; conditions: read-out: TI
[2] = target: Glutamate NMDA receptor; experiment: (§1) Inhibition of NMDA receptor binding affinity in rat brain synaptosomal membrane using [3H]glutamate as radioligand; assay type: cell membranes
How it was run: (§2)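 Displacement of radioligand ([3H]glutamate, [3H]glycine or [3H]CGP 39653) from rat cortex synaptosomal membranes. IC50 values are means of at least two experiments, each run in triplicate.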

[3] = target: Glutamate NMDA receptor; experiment: Inhibition of NMDA receptor binding affinity in rat brain synaptosomal membrane was determined by [3H]-CGP- 39653 as radioligand; assay type: cell membranes
How it was run: (§3)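 Displacement of the named radioligand from rat cortex synaptosomal membranes, following previously reported procedures. IC50 values are means of at least two experiments, each run in triplicate.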

[4] = target: Glutamate NMDA receptor; experiment: (§4) Inhibition of NMDA receptor binding affinity in rat brain synaptosomal membrane by using [3H]glycine as radioligand; assay type: cell membranes; how it was run: as §3
[5] = target: T1, Glutamate NMDA receptor (Rattus norvegicus) (UniProt P35439+Q00959+Q00960+Q00961+Q62645+Q8VHN2+Q9R1M7); experiment: (§5) Inhibition of receptor binding affinity in rat brain synaptosomal membrane was determined by [3H]-CGP- 39653 as radioligand; assay type: cell membranes; conditions: concentration not given here; how it was run: as §2
[6] = target: T1, Glutamate NMDA receptor (Rattus norvegicus); experiment: as §4; assay type: cell membranes; conditions: concentration not given here; how it was run: as §2
[7] = target: T1, Glutamate NMDA receptor (Rattus norvegicus); experiment: Inhibition of NMDA receptor binding in rat brain synaptosomal membrane using [3H]glutamate as radioligand; assay type: cell membranes; conditions: concentration not given here; how it was run: as §2
[8] = test system: Mus musculus; experiment: Maximal electroshock (MES) results in mice by iv administration of 10 mg/kg expressed as number of animals protected by total 5 animals tested after 2 hr was reported; assay type: functional
How it was run: (§6)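 Adult male CF-1 mice (18–24 g) dosed iv, mg/kg. At 15 min, 1 h and 2 h after dosing, a 60 Hz sinusoidal current (50 mA base to peak, 0.2 s) is applied through corneal electrodes smeared with electrolyte jelly. Protection means no tonic hindlimb extension. Ataxia is scored by inverted screen. Data are expressed as animals affected per animals tested, 5 per group.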

[9] = test system: Mus musculus; experiment: Maximal electroshock (MES) results in mice by iv administration of 10 mg/kg expressed as number of animals with ataxia total 5 animals tested after 15 min was reported; assay type: functional; how it was run: as §6
[10] = test system: Mus musculus; experiment: Maximal electroshock (MES) results in mice by iv administration of 10 mg/kg expressed as number of animals with ataxia total 5 animals tested after 2 hr was reported; assay type: functional; how it was run: as §6
[11] = test system: Mus musculus; experiment: Maximal electroshock (MES) results in mice by iv administration of 3 mg/kg expressed as number of animals with ataxia by total 5 animals tested after 1 hr was reported; assay type: functional; how it was run: as §6
[12] = test system: Mus musculus; experiment: Maximal electroshock (MES) results in mice by iv administration of 3 mg/kg expressed as number of animals with ataxia by total 5 animals tested after 15 min was reported; assay type: functional; how it was run: as §6
[13] = test system: Mus musculus; experiment: Maximal electroshock (MES) results in mice by iv administration of 3 mg/kg expressed as number of animals protected by total 5 animals tested after 2 hr was reported; assay type: functional; how it was run: as §6
[14] = test system: Mus musculus; experiment: Maximal electroshock (MES) results in mice by iv administration of 3 mg/kg expressed as number of animals with ataxia total 5 animals tested after 2 hr was reported; assay type: functional; how it was run: as §6
[15] = target: Glutamate NMDA receptor; experiment: Inhibition of receptor binding affinity in […] measured using LDH release
How it was run: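 Neuronal cell-culture excitotoxicity assay. Cell death is induced by a 5 min application of 100 μM NMDA and read out as lactate dehydrogenase release. The value is the compound concentration needed to prevent cell death.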

[16] = test system: Mus musculus; experiment: Maximal electroshock (MES) results in mice by iv administration of 3 mg/kg expressed as number of animals protected by total 5 animals tested after 1 hr was reported; assay type: functional; how it was run: as §6
[17] = test system: Mus musculus; experiment: Maximal electroshock (MES) results in mice by iv administration of 10 mg/kg expressed as number of animals with ataxia total 5 animals tested after 1 hr was reported; assay type: functional; how it was run: as §6
[18] = target: Glutamate NMDA receptor; experiment: as §5; assay type: cell membranes; how it was run: as §2
[19] = target: Glutamate NMDA receptor; experiment: (§7) Inhibition of NMDA receptor binding affinity in rat brain synaptosomal membrane using [3H]glycine as radioligand; assay type: cell membranes; how it was run: as §2
[20] = test system: Mus musculus; experiment: Maximal electroshock (MES) results in mice by iv administration of 10 mg/kg expressed as number of animals protected by total 5 animals tested after 15 min was reported; assay type: functional; how it was run: as §6
[21] = test system: Mus musculus; experiment: Maximal electroshock (MES) results in mice by iv administration of 3 mg/kg expressed as number of animals protected by total 5 animals tested after 15 min was reported; assay type: functional; how it was run: as §6
[22] = test system: Mus musculus; experiment: Maximal electroshock (MES) results in mice by iv administration of 10 mg/kg expressed as number of animals protected by total 5 animals tested after 1 hr was reported; assay type: functional; how it was run: as §6
[23] = target: T1, Glutamate NMDA receptor (Rattus norvegicus); experiment: as §1; assay type: cell membranes; conditions: concentration not given here; how it was run: as §2
[24] = target: T1, Glutamate NMDA receptor (Rattus norvegicus); experiment: as §7; assay type: cell membranes; conditions: concentration not given here; how it was run: as §2
[25] = test system: Mus musculus; experiment: Maximal electroshock (MES) results in mice by iv administration of 1 mg/kg expressed as number of animals ataxia by total 5 animals tested after 1 hr was reported; assay type: functional; how it was run: as §6
[26] = test system: Mus musculus; experiment: Maximal electroshock (MES) results in mice by iv administration of 1 mg/kg expressed as number of animals protected by total 5 animals tested after 2 hr was reported; assay type: functional; how it was run: as §6
[27] = test system: Mus musculus; experiment: Maximal electroshock (MES) results in mice by iv administration of 0.3 mg/kg expressed as number of animals ataxia by total 5 animals tested after 15 min was reported; assay type: functional; how it was run: as §6
[28] = test system: Mus musculus; experiment: Maximal electroshock (MES) results in mice by iv administration of 0.3 mg/kg expressed as number of animals protected by total 5 animals tested after 2 hr was reported; assay type: functional; how it was run: as §6
[29] = test system: Mus musculus; experiment: Maximal electroshock (MES) results in mice by iv administration of 1 mg/kg expressed as number of animals ataxia by total 5 animals tested after 2 hr was reported; assay type: functional; how it was run: as §6
[30] = test system: Mus musculus; experiment: Maximal electroshock (MES) results in mice by iv administration of 1 mg/kg expressed as number of animals ataxia by total 5 animals tested after 15 min was reported; assay type: functional; how it was run: as §6
[31] = test system: Mus musculus; experiment: Maximal electroshock (MES) results in mice by iv administration of 1 mg/kg expressed as number of animals protected by total 5 animals tested after 15 min was reported; assay type: functional; how it was run: as §6
[32] = test system: Mus musculus; experiment: Maximal electroshock (MES) results in mice by iv administration of 1 mg/kg expressed as number of animals protected by total 5 animals tested after 1 hr was reported; assay type: functional; how it was run: as §6
[33] = test system: Mus musculus; experiment: Maximal electroshock (MES) results in mice by iv administration of 0.3 mg/kg expressed as number of animals ataxia by total 5 animals tested after 2 hr was reported; assay type: functional; how it was run: as §6
[34] = test system: Mus musculus; experiment: Maximal electroshock (MES) results in mice by iv administration of 0.3 mg/kg expressed as number of animals protected by total 5 animals tested after 1 hr was reported; assay type: functional; how it was run: as §6
[35] = test system: Mus musculus; experiment: Maximal electroshock (MES) results in mice by iv administration of 0.3 mg/kg expressed as number of animals ataxia by number of animals tested after 1 hr was reported; assay type: functional; how it was run: as §6
[36] = test system: Mus musculus; experiment: Maximal electroshock (MES) results in mice by iv administration of 0.3 mg/kg expressed as number of animals protected by total 5 animals tested after 15 min was reported; assay type: functional; how it was run: as §6

IC50 [2]: 837 nM
IC50 [3]: 148 nM
IC50 [4]: > 200000 nM
Structure (SMILES): O=C(O)C1CN(CCCP(=O)(O)O)CCN1 (stereo not drawn)
selectivity ratio [1]: 2.21

inhibition [5]: 86%
inhibition [6]: 100%
inhibition [7]: 80%
Structure (SMILES): O=P(O)(O)Cc1cc(CP(=O)(O)O)cc(-c2ccccc2)c1

IC50 [2]: 130 nM
IC50 [15]: 1000 nM
IC50 [18]: 88 nM
IC50 [19]: 224000 nM
Structure (SMILES): N[C@@H](Cc1cc(CP(=O)(O)O)cc(-c2ccccc2)c1)C(=O)O
Protected [8]: 3
Ataxia [9]: 0
Ataxia [10]: 0
Ataxia [11]: 0
Ataxia [12]: 0
Protected [13]: 1
Ataxia [14]: 0
Protected [16]: 0
Ataxia [17]: 1
Protected [20]: 5
Protected [21]: 1
Protected [22]: 4

inhibition [5]: 52%
inhibition [23]: 58%
inhibition [24]: 52%
Structure (SMILES): N[C@@H](Cc1cccc(-c2ccccc2)c1)C(=O)O

IC50 [2]: 14 nM
IC50 [18]: 12 nM
Structure (SMILES): N[C@@H](Cc1cc(CP(=O)(O)O)cc(-c2ccc3ccccc3c2)c1)C(=O)O
Ataxia [25]: 1
Protected [26]: 5
Ataxia [27]: 0
Protected [28]: 2
Ataxia [29]: 0
Ataxia [30]: 0
Protected [31]: 1
Protected [32]: 5
Ataxia [33]: 0
Protected [34]: 0
Ataxia [35]: 0
Protected [36]: 1

IC50 [2]: 2300 nM
IC50 [18]: 1080 nM
IC50 [19]: 11500 nM
Structure (SMILES): N[C@@H](Cc1cc(-c2ccccc2)cc(CP(=O)(O)O)c1[N+](=O)[O-])C(=O)O
